This note sets out measurements from ChEMBL document CHEMBL4033788, “Novel Ligustrazine-Based Analogs of Piperlongumine Potently Suppress Proliferation and Metastasis of Colorectal Cancer Cells in Vitro and in Vivo” (J Med Chem, 2018).

The source made the active and inactive calls. The rule behind the calls is not given here.

The subject of data set [1] is HCT-116. Put plainly: Cytotoxicity against human HCT116 cells assessed as reduction in cell viability at 50 nM after 72 hrs by MTT assay. It is filed as cell-based. Conditions: hct-116, 72 h, 0.05 µM. In short, it runs like this: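 HCT-116 cells exposed to TGF-β1 (10 ng/mL) alone or combined with test agent at 2, 10 or 50 nM for 24, 48 or 72 h. Viability read by MTT (formazan in DMSO, 570 nm).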
In general terms: Tetrazolium assays rely on reduction of a dye to a coloured formazan, in cell work by metabolically active cells.

Data set [2] deals with HCT-116. Description: Induction of ROS accumulation in human HCT116 cells at 1 to 10 uM up to 3 hrs by DCFH-DA staining-based fluorescence spectrometric analysis. The class given is functional, cell-based. In short, it runs like this: (§1)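 HCT-116 and CCD-841 cells treated in triplicate at 1, 5 and 10 μM for 1, 2 and 3 h. Intracellular ROS stained with DCFH-DA and fluorescence read on a microplate reader. Values expressed relative to DMSO control, from three separate experiments.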

A short description of data set [3]: Induction of ROS accumulation in human CCD-841 cells at 1 to 10 uM up to 3 hrs by DCFH-DA staining-based fluorescence spectrometric analysis. The class given is cell-based. The conditions noted are these: ccd-841, 3 h. In short, it runs like this: as §1
The next data set has as its system Mus musculus. Put plainly: Acute toxicity in ICR mouse assessed as mortality at 400 mg/kg, ip administered for 14 days. The class given is organism-based. The conditions noted are these: in vivo, 336 h.
Data set [4] in a line: Acute toxicity in ICR mouse assessed as survival rate at 400 mg/kg, ip administered for 14 days relative to control. It is filed as organism-based. The conditions noted are these: in vivo.
For data set [5], the system named is HCT-116. Put plainly: Inhibition of TGF-beta1-induced increase in expression levels of MMP-9 protein in human HCT116 cells after 48 hrs by Western blot analysis. The class given is functional, cell-based. Put shortly:
(§2)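 HCT-116 cells treated with or without TGF-β1 (10 ng/mL) for 48 h, with or without test agent. Lysates (20 μg/lane) run on 7.5% SDS-PAGE and transferred to PVDF. Probed for p-Akt (Ser473), Akt, p-GSK-3β (S9), GSK-3β, E-cadherin, MMP-9 and β-actin, detected by ECL. Densitometry relative to β-actin or total protein. Three independent experiments.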
On the technique in general: Immunoblotting shows a protein as a band on a membrane.

The target of data set [6] is T1, Catenin beta-1 (Homo sapiens) (UniProt P35222).
T1 sequence (whole entry): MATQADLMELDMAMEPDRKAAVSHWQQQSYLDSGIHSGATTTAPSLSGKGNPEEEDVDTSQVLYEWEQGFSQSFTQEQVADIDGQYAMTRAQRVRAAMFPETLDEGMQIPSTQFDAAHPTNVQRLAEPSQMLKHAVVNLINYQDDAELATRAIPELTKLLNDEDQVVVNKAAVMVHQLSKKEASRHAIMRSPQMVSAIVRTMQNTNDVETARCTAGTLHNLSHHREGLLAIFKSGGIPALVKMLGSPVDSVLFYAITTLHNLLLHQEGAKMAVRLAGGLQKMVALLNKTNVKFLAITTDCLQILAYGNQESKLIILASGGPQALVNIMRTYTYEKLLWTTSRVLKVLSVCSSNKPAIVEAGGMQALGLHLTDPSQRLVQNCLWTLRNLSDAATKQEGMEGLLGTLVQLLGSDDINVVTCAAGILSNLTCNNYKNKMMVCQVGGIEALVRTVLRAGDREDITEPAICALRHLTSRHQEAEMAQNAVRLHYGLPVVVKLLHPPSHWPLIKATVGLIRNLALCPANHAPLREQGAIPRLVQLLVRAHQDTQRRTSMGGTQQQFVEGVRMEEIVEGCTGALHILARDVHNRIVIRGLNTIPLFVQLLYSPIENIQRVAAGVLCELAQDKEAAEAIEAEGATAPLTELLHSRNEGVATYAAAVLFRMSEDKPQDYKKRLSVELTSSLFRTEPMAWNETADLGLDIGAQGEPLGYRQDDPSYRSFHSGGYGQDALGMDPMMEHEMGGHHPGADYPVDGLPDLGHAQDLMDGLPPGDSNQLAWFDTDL
Description: Inhibition of TGF-beta1-regulated decrease in cytoplasmic beta-catenin in human HCT116 cells at 2 to 50 nM after 48 hrs by Western blot analysis. It is filed as cell-based. In short, it runs like this:
(§3)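 Cytoplasmic and nuclear β-catenin were measured by Western blot in HCT-116 cells given TGF-β1 (10 ng/mL) for 48 h, with or without compound, against 0.1% DMSO vehicle. Lysates (20 μg/lane) were run on 7.5% gels and transferred to PVDF, with Lamin A among the antibodies used. Blots were read by ECL and densitometry, n = 3 independent experiments.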

Data set [7] has as its system HCT-116. Put plainly: Antitumor activity against human HCT116 cells xenografted in BALB/c nude mouse assessed as reduction in tumor volume at 2.5 to 5 mg/kg, ip administered daily for 21 consecutive days. The class given is functional, organism-based. Put shortly:
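Male BALB/c nude mice, 3–5 weeks old, inoculated subcutaneously with 1 × 10^7 HCT-116 cells. At about 75 mm³ tumor volume, randomized (n = 8/group) and dosed intraperitoneally daily. Volume by caliper as d² × D/2. At the end, tumors excised and weighed; inhibition = (Wcontrol − Wtreated)/Wcontrol × 100%.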
A general note: A xenograft is tissue or cells of one species grown in another, often human tumour cells in immunodeficient mice.

Data set [8] concerns HCT-116. Put plainly: Antimigratory activity in human HCT116 cells assessed as inhibition of TGF-beta1-induced cell migration at 50 nM after 48 hrs by trans-well assay. The class given is functional, cell-based. Put shortly:
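HCT-116 cells (1 × 10^5/well) placed in upper chambers of 8 μm pore transwells. Lower chambers held, in triplicate, medium alone or TGF-β1 (10 ng/mL) with or without test agents (2, 10, 50 nM) for 48 h. Non-migrated cells removed, migrated cells stained with crystal violet, 10 fields per well counted blinded. Three independent experiments.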

Another data set deals with U-87 MG. Description: Antiproliferative activity against human U87MG cells after 72 hrs in presence of ligustrazine by MTT assay. It is filed as functional, cell-based, U-87MG ATCC. Put shortly: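 Cells grown in RPMI 1640 with 10% FBS in 96-well plates overnight, then exposed to test agents in triplicate for 72 h. MTT (5 mg/mL stock) added for the last 4 h, formazan dissolved in DMSO, absorbance read at 570 nm. Inhibition = (1 − OD treated/OD control) × 100%.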

The test system of data set [9] is HCT-116. Put plainly: Antiproliferative activity against human HCT116 cells at 8 uM pretreated with GSH for 1 hr measured after 72 hrs by MTT assay. The class given is functional, cell-based. Put shortly:
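HCT-116 cells pretreated with or without GSH (10 mM) for 1 h, washed, then treated for 72 h. Viability measured by MTT and inhibitory rates calculated. Mean ± SD of three independent experiments.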

Data set [10] deals with HCT-116. Put plainly: Inhibition of TGF-beta1-induced decrease in expression levels of E-cadherin protein in human HCT116 cells at 50 nM after 48 hrs by Western blot analysis. It is filed as functional, cell-based. In short, it runs like this: as §2
Data set [11] concerns HCT-116. Description: Inhibition of TGF-beta1-induced increase in expression levels of twist protein in human HCT116 cells at 50 nM after 48 hrs by Western blot analysis. The class given is functional, cell-based. Put shortly: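 HCT-116 cells (1 × 10^6/well, plated overnight) were exposed to TGF-β1 (10 ng/mL) for 48 h, with or without test compound; vehicle was 0.1% DMSO. Lysates (20 μg/lane) were run on 7.5% SDS-PAGE and blotted to PVDF, with primary antibody overnight at 4 °C and HRP/ECL detection. Band densities were normalised to β-actin across three independent experiments.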

In data set [12] the target is T1, Catenin beta-1 (Homo sapiens). Description: Inhibition of TGF-beta1-regulated decrease in cytoplasmic beta-catenin in human HCT116 cells at 50 nM after 48 hrs by Western blot analysis. It is filed as cell-based. In short, it runs like this:
as §3

`Cc1nc(C)c(/C=C/C(=O)N2CCC=C(Cl)C2=O)nc1C`: the values for the Activity entry (in the data set with HCT-116 [1]; in [3]; in the data set with Mus musculus) were “Toxic”, “Non-Toxic” and “Toxic”, respectively. Also, the result with HCT-116 [2] and with HCT-116 [7] was Active. In data set [4], the survival at 336 h is 0%. In addition, the inhibition result in the data set on HCT-116 [5] is “Dose-dependent effect”. For the same compound, the inhibition entry in data set [6] is “Active”.
Turning to `COc1cc(/C=C/C(=O)N2CCC=CC2=O)cc(OC)c1OC` [PIPLARTINE], in the data set with HCT-116 [8], the result was Active. In addition, in the data set on U-87 MG, the IC50 came out at 16.1 µM. The outcome in the data set on HCT-116 [9] was inactive. Further, the inhibition entry (in the data set with HCT-116 [10]; in the data set with HCT-116 [11]; in data set [12]) was “Active” throughout.

For orientation: IC50 means the midpoint of a concentration-inhibition curve.
